This is an account of results in paper PMC3426361 (Journal of biomolecular screening, 2010).

For this data set, the target named is TDP-43 (Homo sapiens, UniProt Q13148). The data set can be described thus: Association and dissociation rates of bt-TAR-32 and bt-TG6 binding to TDP-43. As to conditions: slope of kobs vs ligand concentration; arithmetic mean ± SEM, 3 determinations. A digest of the protocol: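 GST-tagged TDP-43 (5 ng/mL, 40 pM) on anti-GST beads (10 μg/mL, preincubated) added at staggered times to biotinylated oligonucleotide (0.25–6.0 nM) prebound 30 min RT to streptavidin donor beads (10 μg/mL). Buffer: 25 mM Tris pH 7.4, 0.1% BSA, 0.1% Triton X-100. AlphaScreen signal read together at end, dark, RT. kobs from one-site exponential association fits per concentration.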
TDP-43, sequence (Q13148 whole entry): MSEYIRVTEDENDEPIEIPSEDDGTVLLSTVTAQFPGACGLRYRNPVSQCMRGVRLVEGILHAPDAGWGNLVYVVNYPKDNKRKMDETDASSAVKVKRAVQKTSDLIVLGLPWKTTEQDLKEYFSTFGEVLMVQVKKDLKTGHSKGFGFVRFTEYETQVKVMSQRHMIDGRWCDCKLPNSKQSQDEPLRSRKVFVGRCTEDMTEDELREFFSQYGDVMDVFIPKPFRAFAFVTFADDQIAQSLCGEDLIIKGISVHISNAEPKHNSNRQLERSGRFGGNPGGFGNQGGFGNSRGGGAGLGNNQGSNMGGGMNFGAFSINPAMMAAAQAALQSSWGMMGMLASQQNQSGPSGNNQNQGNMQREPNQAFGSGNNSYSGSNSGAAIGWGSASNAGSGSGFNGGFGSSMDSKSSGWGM

Consider “5′-CTGCTTTTTGCCTGTACTGGGTCTCTGTGGTT-3′ (DNA CTGCTTTTTGCCTGTACTGGGTCTCTGTGGTT; chemistry not given here) [TAR-32]”, for which the kon came to 2.4 ± 0.93 µmol⁻¹ min⁻¹.
